Source: PubChem
NSD2 HMT inh: NSD2 (human) methyltransferase inhibition; NSD2 peptide methylation, AlphaScreen, 120 min; inhibition, % at 12.5 µM; AID 743445; 310,000 compounds, 0.54% hits; O96028; in the data active = inhibition above about 50%
LEDGF integ inh: blocks HIV-1 LEDGF/p75-dependent DNA integration; 370,000 compounds, 0.64% hits; TR-FRET IN-LEDGF/p75 DNA integration, Eu/Cy5; inhibition, % at 3.7 µM;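 active = inhibition above the screen-wide mean plus 3 SD, cut at about 13% in these data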;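 also: signal is the Cy5 over europium emission ratio at 671 and 618 nm; 0% = plate median of compound wells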
Casp6 inh: blocks human caspase-6 cleavage activity | inhibition, % at 12.5 µM | AID 686996 | P55212 | 350,000 compounds, 0.53% hits | purified caspase-6, Z-VEID-R110 cleavage fluorescence;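 active = mean inhibition across replicates at least about 35%, with every replicate also reaching that limit, limit read from the data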;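 also: 0% = median of neutral control wells and 100% = no fluorescence left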
Target sequence (P55212 24-179 limits assumed): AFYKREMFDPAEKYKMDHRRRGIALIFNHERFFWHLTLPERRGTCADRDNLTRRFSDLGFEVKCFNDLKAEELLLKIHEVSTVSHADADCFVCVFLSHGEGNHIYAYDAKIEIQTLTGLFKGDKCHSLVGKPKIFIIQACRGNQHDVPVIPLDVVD
Target sequence (P55212 194-293 limits assumed): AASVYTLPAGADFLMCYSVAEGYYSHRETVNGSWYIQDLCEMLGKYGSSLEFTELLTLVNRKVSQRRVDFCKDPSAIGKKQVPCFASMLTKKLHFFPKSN
MBD2 inh: blocks human MBD2 binding to methylated DNA. Q9UBB5. TR-FRET, MBD2 binding to methylated oligonucleotide. inhibition, % at 4.4 µM. 370,000 compounds, 0.31% hits; in the data active = inhibition above about 13%
TDP2 inh: blocks human TDP2 phosphodiesterase activity; 370,000 compounds, 0.34% hits; O95551; recombinant TDP2, T5PNP hydrolysis, p-nitrophenol absorbance 415 nm; inhibition, % at 12.8 µM;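 active = inhibition above the mean of all tested compounds plus 3 SD, set per campaign, cut at about 25% in these data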;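 also: 0% = DMSO with enzyme and 100% = buffer with substrate but no TDP2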
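Material: recombinant human TDP2; quantity: TDP2 enzyme at 120 nM final; medium: Tris-HCl pH 7.5 with MgCl2; compound: single concentration, 12.8 µM nominal, with 1% DMSO; incubation: 2 h enzyme incubation at 37 °C; signal: epi absorbance; measure: percent inhibition; benchmarks: high control without enzyme, low control DMSO plus TDP2; repeats: singlicate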
UHRF1 MBD2 ctr: blocks human UHRF1 binding to methylated DNA. Q96T88. UHRF1 binding to methylated oligo, TR-FRET. inhibition, % at 4.4 µM. 370,000 compounds, 0.75% hits; in the data active = inhibition above about 21%;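 also: UHRF1 SRA domain binding a hemimethylated CpG hairpin DNA probe; 0% = median of test compound wells and 100% = reference inhibitor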
TDP2 confirm: human TDP2 inhibition, confirmation. shares compounds with TDP2 inh. recombinant human TDP2, absorbance read-out. inhibition, % at 12.8 µM. 1,100 compounds, 22% hits. AID 743263; in the data active = inhibition above about 25%;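 also: 0% = vehicle with enzyme and 100% = no enzyme buffer only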
An asterisk follows results filed as active; · = no result shown. Rows were chosen to be rich in hits. Some 1.8% of all compounds tested hit in one or more screens of this group.

SMILES	NSD2 HMT inh	LEDGF integ inh	Casp6 inh	MBD2 inh	TDP2 inh	UHRF1 MBD2 ctr	TDP2 confirm
O=C(Cc1ccccc1)NN1C(=O)/C(=C/c2ccc(C(=O)O)cc2)SC1=S	-1	0	69*	-1	26*	-1	5
CCOc1ccccc1N1CCN(Cc2ccco2)CC1	0	-4	0	4	8	0	·
CC(C)C1Cc2[nH]c(=O)c(C(=O)O)cc2CO1 (stereo not drawn)	0	-1	·	4	29*	-2	9
OCCNc1ncnc2c1sc1nc(N3CCOCC3)c3c(c12)CCC3	-2	0	1	2	27*	1	-4
Cc1noc(C)c1S(=O)(=O)Nc1ccc2c(c1)C(=O)N([C@@H](C)CO)C[C@@H](C)[C@@H](CN(C)C(=O)Nc1ccc3c(c1)OCO3)O2	·	·	-2	·	·	·	·
CCN(CC)S(=O)(=O)c1ccc2oc(SCC(=O)Nc3cc(C)on3)nc2c1	2	-2	-4	-3	41*	-1	-5
CN1C(=O)c2cc(NC(=O)c3ccc(F)cc3)ccc2OC[C@@H]2O[C@@H](CC(=O)NC3CCC3)CC[C@H]21	·	·	-4	·	·	·	·
Cc1cc(C)c(C#N)c(N2CCN(c3ccc(F)cc3)CC2)n1	0	1	4	7	36*	5	3
CC(=O)Nc1ccc2c(c1)C(=O)N(C)[C@H]1CC[C@H](CC(=O)NCCCN3CCOCC3)O[C@H]1CO2	·	·	2	·	·	·	·
CCCNC(=O)N1[C@@H]2c3ccc(-c4ccccc4OC)c(=O)n3C[C@H]1[C@H](CO)[C@H]2C(=O)NCC	·	·	2	·	·	·	·
COc1ccccc1N(CC(=O)NCC1CCCO1)C(=O)CNS(=O)(=O)c1ccc(Cl)cc1 (stereo not drawn)	·	-4	3	0	-11	-1	·
O=C(O)C(Cc1c[nH]c2ccccc12)NS(=O)(=O)c1ccc(F)cc1 (stereo not drawn)	-2	-4	0	0	28*	0	-1
CCCNC(=O)N1[C@H](CO)[C@H]2c3ccccc3N(C(=O)Nc3cccc(F)c3)C[C@H]21	·	·	2	·	·	·	·
COc1ccc(C(=O)NCC(O)CN2CCOCC2)cc1[N+](=O)[O-] (stereo not drawn)	0	0	0	-4	25*	2	-2
COCC(=O)Nc1ccc2c(c1)C(=O)N(C)C[C@H](OC)[C@H](C)CN(Cc1cccc(F)c1)[C@@H](C)CO2	·	·	3	·	·	·	·
O=C(CCNC(=O)C1CCN(S(=O)(=O)c2ccc(F)cc2)CC1)NCc1ccc(F)cc1	-13	2	-2	6	-5	-1	·
Cc1ccc(NC2=C(Cl)C(=O)c3ccccc3C2=O)cc1	1	-1	-7	1	8	0	·
CCOc1cccc(OCCCCn2cnc3ccccc3c2=O)c1	-3	-5	1	1	25*	0	0
CCn1cc(S(=O)(=O)Nc2ncccn2)cn1	-7	1	-3	-6	25*	-2	1
COc1cccc(NC2=C(NCCO)C(=O)c3ccccc3C2=O)c1	25	7	10	-18	55*	-12	12
O=C1CCC(=O)N1CC(=O)N1CCCc2ccccc21	0	-1	-2	0	25*	2	13
CCC(=O)N1CC2(C1)CN(C(=O)c1cnccn1)[C@@H](CO)c1c2c2ccc(OC)cc2n1C	·	·	0	·	·	·	·
COc1ccc(Nc2nc3ccccc3n3cnnc23)cc1Cl	1	1	-1	2	26*	-5	-4
CC(C)NC(=O)N(C)C[C@H]1OCCCC[C@H](C)Oc2ccc(N(C)C)cc2C(=O)N([C@H](C)CO)C[C@@H]1C	·	·	-1	·	·	·	·
COc1ccc2c3c([nH]c2c1)[C@H](CO)N(C(=O)C1CCCC1)CC31CN(Cc2nccs2)C1	·	·	-4	·	·	·	·
O=[N+]([O-])c1ccc(Nc2ccccc2)c2nonc12	24	1	8	-24	26*	-28	8
CN(C)C(=O)C[C@H]1CC[C@@H]2[C@H](COC[C@@H](O)CN2C(=O)c2ccncc2)O1	·	·	-1	·	·	·	·
Cc1cc(C)c2nc(SCC(=O)NCCN3C(=O)CSC3=O)cc(C)c2c1	-5	-2	1	-1	6	0	·
